The source made the active and inactive calls. The calls are words filed in the database; no cut-off is given here.
Tests used:
[1] = test system: U-87MG ATCC; experiment: Inhibition of kynurenine production in human U87 cells […] and measured after 24 hrs by Ehrlich's reagent based analysis; assay type: functional, cell-based; settings: dose 0.001-10 µM
In short: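 U87 cells plated, then 24 h later given compound with 50 ng/mL IFN-γ for a total of 24 h. Supernatant kynurenine measured with Ehrlich's reagent; cells without IFN-γ as control; mean ± SEM, Tukey's test.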

[2] = target: T1, Protein cereblon/Indoleamine 2,3-dioxygenase 1 (Homo sapiens, UniProt P14902+Q96SW2); experiment: (§1) PROTAC activity at CRBN/N-terminal HiBiT-tagged IDO1 (unknown origin) transfected in human U87 cells assessed as induction of IDO1 degradation pretreated with IFN-gamma for 24 hrs followed by compound addition and measured after 24 hrs by Nano-Glo HiBiT assay; assay type: cell-based
In short: (§2)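 U87 cells carrying HiBiT knocked in by CRISPR/Cas9 at the IDO1 N-terminus, treated for 24 h. Degradation read as loss of luminescence. DC50 fitted from the lowest concentration up to maximal degradation, excluding hook-effect points; triplicate mean ± SD.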
Target sequence in this assay (P14902 whole entry): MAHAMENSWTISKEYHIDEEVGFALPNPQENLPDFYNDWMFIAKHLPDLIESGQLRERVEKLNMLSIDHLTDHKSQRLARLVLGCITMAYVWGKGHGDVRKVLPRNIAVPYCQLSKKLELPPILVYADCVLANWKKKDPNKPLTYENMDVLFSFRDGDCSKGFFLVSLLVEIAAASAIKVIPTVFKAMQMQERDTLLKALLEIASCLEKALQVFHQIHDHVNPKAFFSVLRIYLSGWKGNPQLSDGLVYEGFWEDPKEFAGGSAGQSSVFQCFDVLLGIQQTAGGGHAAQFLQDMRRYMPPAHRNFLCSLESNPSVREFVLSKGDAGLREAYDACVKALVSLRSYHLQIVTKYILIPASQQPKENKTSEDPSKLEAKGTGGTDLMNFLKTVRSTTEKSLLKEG
Target sequence in this assay (Q96SW2 whole entry): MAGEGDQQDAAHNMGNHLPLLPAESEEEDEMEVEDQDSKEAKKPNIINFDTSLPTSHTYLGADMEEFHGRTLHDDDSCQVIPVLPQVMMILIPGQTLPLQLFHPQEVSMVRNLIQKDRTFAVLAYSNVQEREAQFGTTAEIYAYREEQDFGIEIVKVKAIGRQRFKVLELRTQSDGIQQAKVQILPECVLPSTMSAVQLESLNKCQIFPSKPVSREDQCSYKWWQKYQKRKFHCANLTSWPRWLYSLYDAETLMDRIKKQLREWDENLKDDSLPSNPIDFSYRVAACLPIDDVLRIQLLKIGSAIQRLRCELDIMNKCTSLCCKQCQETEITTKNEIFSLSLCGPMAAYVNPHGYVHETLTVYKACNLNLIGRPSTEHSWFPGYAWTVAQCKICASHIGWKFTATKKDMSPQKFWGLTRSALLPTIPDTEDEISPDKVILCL

[3] = target: T1, Protein cereblon/Indoleamine 2,3-dioxygenase 1; experiment: PROTAC activity at CRBN/IDO1 in human GBM43 cell assessed as induction of IDO1 degradation at 3 uM pretreated with IFN-gamma for 24 hrs followed by compound addition and measured after 24 hrs by Western blotting analysis (reference value: 100%); assay type: cell-based
In short: (§3)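 GBM43 patient-derived cells given an extended dose range of PROTAC for 24 h. Protein analysed by Western blot for IDO1, and IFNγ-induced IDO1 normalised to untreated samples. n = 3 independent experiments; data as mean ± SEM.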
Target sequence in this assay (P14902 whole entry, looked up): as the sequence (P14902 whole entry) above
Target sequence in this assay (Q96SW2 whole entry, looked up): as the sequence (Q96SW2 whole entry) above

[4] = target: T1, Protein cereblon/Indoleamine 2,3-dioxygenase 1; experiment: PROTAC activity at CRBN/IDO1 in human U87 cells assessed as induction of IDO1 degradation at 100 nM at 1 uM pretreated with IFN-gamma for 24 hrs followed by compound addition and measured after 24 hrs in presence of MG132 by Western blotting analysis; assay type: cell-based
Target sequence in this assay (P14902 whole entry, looked up): as the sequence (P14902 whole entry) above
Target sequence in this assay (Q96SW2 whole entry, looked up): as the sequence (Q96SW2 whole entry) above

[5] = target: T1, Protein cereblon/Indoleamine 2,3-dioxygenase 1; experiment: PROTAC activity at CRBN/IDO1 in human KNS-42 cells assessed as induction of IDO1 degradation pretreated with IFN-gamma for 24 hrs followed by compound addition and measured after 24 hrs by Western blotting analysis; assay type: cell-based; settings: dose 50-100 nM
In short: (§4)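 Cells had IDO1 induced with IFNγ, then were treated at the indicated concentrations for 24 h. Lines: PDX-6 and PDX-38 adult GBM PDX cells, U87 overexpressing GFP-fused IDO1, PC-3, KNS42, MDA-MB-231, SW-1990 and SKOV-3. Lysates probed for IDO1 and GAPDH by Western blot; representative of 3 separate replicates.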
Target sequence in this assay (P14902 whole entry, looked up): as the sequence (P14902 whole entry) above
Target sequence in this assay (Q96SW2 whole entry, looked up): as the sequence (Q96SW2 whole entry) above

[6] = target: T1, Protein cereblon/Indoleamine 2,3-dioxygenase 1; experiment: PROTAC activity at CRBN/IDO1 in human U87 cells assessed as induction of IDO1 degradation by measuring remaining activity at 100 nM pretreated with IFN-gamma for 24 hrs followed by compound addition and measured after 24 hrs by Western blotting analysis (reference value: 100%); assay type: cell-based
Target sequence in this assay (P14902 whole entry, looked up): as the sequence (P14902 whole entry) above
Target sequence in this assay (Q96SW2 whole entry, looked up): as the sequence (Q96SW2 whole entry) above

[7] = test system: PDX-38; experiment: Inhibition of kynurenine production in human PDX-38 cells pretreated with IFN-gamma for 24 hrs followed by compound addition and measured after 24 hrs by Ehrlich's reagent based analysis; assay type: functional, cell-based; settings: dose 50-100 nM
[8] = AUC (0 to infinity) in female C57BL/6J mouse brain at 50 mg/kg, ip by LC-MS/MS analysis; assay type: ADME, organism-based
[9] = target: T1, Protein cereblon/Indoleamine 2,3-dioxygenase 1; experiment: PROTAC activity at CRBN/IDO1 in human U87 cells assessed as induction of IDO1 degradation at 100 nM pretreated with IFN-gamma for 24 hrs followed by compound addition and measured after 24 hrs in presence of NU223618 by Western blotting analysis; assay type: cell-based
Target sequence in this assay (P14902 whole entry, looked up): as the sequence (P14902 whole entry) above
Target sequence in this assay (Q96SW2 whole entry, looked up): as the sequence (Q96SW2 whole entry) above

[10] = target: T1, Protein cereblon/Indoleamine 2,3-dioxygenase 1; experiment: PROTAC activity at CRBN/IDO1 in human U87 cells assessed as induction of IDO1 degradation by measuring remaining activity at 0.3 uM pretreated with IFN-gamma for 24 hrs followed by compound addition and measured after 24 hrs by Western blotting analysis (reference value: 100%); assay type: cell-based
In short: (§5)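 U87 cells given an extended dose range of PROTAC for 24 h, then Western blot for IDO1. IFNγ-induced IDO1 levels normalised to untreated samples. n = 3 independent experiments; mean ± SEM.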
Target sequence in this assay (P14902 whole entry, looked up): as the sequence (P14902 whole entry) above
Target sequence in this assay (Q96SW2 whole entry, looked up): as the sequence (Q96SW2 whole entry) above

[11] = target: T1, Protein cereblon/Indoleamine 2,3-dioxygenase 1; experiment: PROTAC activity at CRBN/IDO1 in human U87 cells assessed as induction of IDO1 degradation by measuring remaining activity at 10 uM pretreated with IFN-gamma for 24 hrs followed by compound addition and measured after 24 hrs by Western blotting analysis (reference value: 100%); assay type: cell-based; in short: as §5
[12] = target: T1, Protein cereblon/Indoleamine 2,3-dioxygenase 1; experiment: PROTAC activity at CRBN/IDO1 in human PDX-6 cells assessed as induction of IDO1 degradation pretreated with IFN-gamma for 24 hrs followed by compound addition and measured after 24 hrs by Western blotting analysis; assay type: cell-based; settings: dose 50-100 nM; in short: as §4
[13] = target: T1, Protein cereblon/Indoleamine 2,3-dioxygenase 1; experiment: PROTAC activity at CRBN/IDO1 in human U87 cells assessed as induction of IDO1 degradation by measuring remaining activity at 25 nM pretreated with IFN-gamma for 24 hrs followed by compound addition and measured after 24 hrs by Western blotting analysis (reference value: 100%); assay type: cell-based
[14] = target: T1, Protein cereblon/Indoleamine 2,3-dioxygenase 1; experiment: as §1, with “degradation by measuring maximum efficacy” for “degradation”, “assay relative to control” for “assay”; assay type: cell-based; in short: as §2
[15] = test system: PDX-6; experiment: Inhibition of kynurenine production in human PDX-6 cells pretreated with IFN-gamma for 24 hrs followed by compound addition and measured after 24 hrs by Ehrlich's reagent based analysis; assay type: functional, cell-based; settings: dose 50-100 nM
[16] = target: T1, Protein cereblon/Indoleamine 2,3-dioxygenase 1; experiment: PROTAC activity at CRBN/IDO1 in human U87 cells assessed as induction of IDO1 degradation at 100 nM at 1 uM pretreated with IFN-gamma for 24 hrs followed by compound addition and measured after 24 hrs in presence of pomalidomide by Western blotting analysis; assay type: cell-based
[17] = target: Indoleamine 2,3-dioxygenase 1 (Homo sapiens) (UniProt P14902); experiment: Binding affinity to 6His-tagged recombinant IDO1 (unknown origin) assessed as binary complex formation by measuring half life by Biolayer Interferometry assay
Indoleamine 2,3-dioxygenase 1 (Homo sapiens), sequence (P14902 whole entry, looked up, the tested form may be a part): as the sequence (P14902 whole entry) above

[18] = target: T1, Protein cereblon/Indoleamine 2,3-dioxygenase 1; experiment: PROTAC activity at CRBN/IDO1 in human U87 cells overexpressing GFP-fused IDO1 assessed as induction of IDO1 degradation pretreated with IFN-gamma for 24 hrs followed by compound addition and measured after 24 hrs by Western blotting analysis; assay type: cell-based; settings: dose 50-100 nM; in short: as §4
[19] = test system: Kelly; experiment: Downregulation of CDK8 protein level in human Kelly cells at 1 uM incubated for 24 hrs by proteomics analysis; assay type: functional, cell-based
[20] = target: T1, Protein cereblon/Indoleamine 2,3-dioxygenase 1; experiment: PROTAC activity at CRBN/IDO1 in human GBM43 cell assessed as induction of IDO1 degradation pretreated with IFN-gamma for 24 hrs followed by compound addition and measured after 24 hrs by Western blot analysis; assay type: cell-based
In short: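 GBM43 cells treated for 24 h across an extended dose range. IDO1 Western blot, IFN-γ-induced IDO1 normalized to untreated; DC50 from n = 3 independent experiments.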
Target sequence in this assay (P14902 whole entry): as above
Target sequence in this assay (Q96SW2 whole entry): as the sequence (Q96SW2 whole entry) above

[21] = target: T1, Protein cereblon/Indoleamine 2,3-dioxygenase 1; experiment: PROTAC activity at CRBN/IDO1 in human U87 cells assessed as induction of IDO1 degradation by measuring remaining activity at 1 uM pretreated with IFN-gamma for 24 hrs followed by compound addition and measured after 24 hrs by Western blotting analysis (reference value: 100%); assay type: cell-based; in short: as §5
[22] = target: T1, Protein cereblon/Indoleamine 2,3-dioxygenase 1; experiment: PROTAC activity at CRBN/IDO1 in human GBM43 cell assessed as induction of IDO1 degradation at 10 uM pretreated with IFN-gamma for 24 hrs followed by compound addition and measured after 24 hrs by Western blotting analysis (reference value: 100%); assay type: cell-based; in short: as §3

For `C[C@@H](C(=O)Nc1cccc(OC2CCN(C(=O)CN3CCC(N4CCN(c5ccc6c(c5)C(=O)N(C5CCC(=O)NC5=O)C6=O)CC4)CC3)CC2)c1)[C@H]1CC[C@@H](c2ccnc3ccc(F)cc32)CC1` (some centres not stated), the inhibition [1] was “Dose-dependent-effect”, the DC50 [2] was 4.5 nM and the Activity [3] was 77%. For the same compound, the Activity [4] was “inactive”, the Activity [5] was “Dose-dependent-effect” and the Activity [6] was 24%. The inhibition [7] was “Dose-dependent-effect”, the AUC(0-inf) [8] was 1 µM·h and the Activity [9] was “inactive”. For the same compound, the Activity [10] was 20%, the Activity [11] was 69% and the Activity [12] was “Dose-dependent-effect”. The Activity [13] was 35%, the Emax [14] was 63% and the inhibition [15] was “Dose-dependent-effect”. For the same compound, the Activity [16] was “inactive”, the T1/2 [17] was 38.6 s and the Activity [18] was “Dose-dependent-effect”. The Activity [19] was “Active”, the DC50 [20] was 11.8 nM and the Activity [21] was 35%. It also gave an Activity [22] of 87%.
